A word on the kinact/KI: it is the maximal inactivation rate divided by the concentration that gives half of it. For orientation: inhibition means the share of the control response that was lost under treatment.

Results on five compounds are retold here after PMC8103808 (Journal of medicinal chemistry, 2020).

Entries after “also recorded” stand apart in the source; their conditions may differ.

The target of assay [1] is T1, PDI (Homo sapiens, UniProt P07237). Kind of assay: kinact/KI determination in PDI reductase assay with reduced PDI. Type of assay: biochemical.
The next assay addresses PDI H256A mutant (Homo sapiens, UniProt P07237, H256A). Kind of assay: PDI reductase assay with H256A mutant. Type of assay: biochemical. As to conditions: Histidine 256 in b′ domain mutated to alanine. The method in brief:
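H256A PDI was made by site-directed mutagenesis, expressed in BL21(DE3) and purified like wild type. Enzyme (0.4 μM or 50 nM) was preincubated with test compound for 1 h at 37 °C in 100 mM sodium phosphate, 2 mM EDTA, 8 μM DTT, pH 7.0. DTT (500 μM; 125 μM for 50 nM enzyme) and 130 μM bovine insulin were added, and reduction proceeded at room temperature. Insulin B-chain aggregation was read at 620 nm, and activity calculated from ΔOD over 60 min (180 min for 50 nM).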

Assay [2] concerns the target T2, PDIA2 (Homo sapiens, UniProt Q13087).
T2 sequence (Q13087 22-525): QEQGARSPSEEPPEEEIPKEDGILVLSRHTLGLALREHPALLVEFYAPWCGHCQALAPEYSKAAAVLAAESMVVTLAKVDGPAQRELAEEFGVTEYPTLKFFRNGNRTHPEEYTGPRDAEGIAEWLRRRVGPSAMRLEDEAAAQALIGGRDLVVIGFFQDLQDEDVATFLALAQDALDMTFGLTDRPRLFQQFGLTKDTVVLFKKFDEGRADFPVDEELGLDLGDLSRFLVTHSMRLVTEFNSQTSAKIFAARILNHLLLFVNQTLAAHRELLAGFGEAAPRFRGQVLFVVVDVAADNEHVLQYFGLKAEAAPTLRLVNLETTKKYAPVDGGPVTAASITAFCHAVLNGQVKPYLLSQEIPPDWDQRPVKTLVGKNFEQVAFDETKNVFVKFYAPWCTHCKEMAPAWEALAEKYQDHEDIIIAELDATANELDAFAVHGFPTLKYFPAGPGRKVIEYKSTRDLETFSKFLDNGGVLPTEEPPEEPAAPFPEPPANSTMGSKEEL
The assay can be described thus: PDI reductase assay with PDIA2. The assay is classed as biochemical.

For assay [3], the target named is T3, PDIA3 (Homo sapiens, UniProt P30101).
T3 sequence (P30101 25-505): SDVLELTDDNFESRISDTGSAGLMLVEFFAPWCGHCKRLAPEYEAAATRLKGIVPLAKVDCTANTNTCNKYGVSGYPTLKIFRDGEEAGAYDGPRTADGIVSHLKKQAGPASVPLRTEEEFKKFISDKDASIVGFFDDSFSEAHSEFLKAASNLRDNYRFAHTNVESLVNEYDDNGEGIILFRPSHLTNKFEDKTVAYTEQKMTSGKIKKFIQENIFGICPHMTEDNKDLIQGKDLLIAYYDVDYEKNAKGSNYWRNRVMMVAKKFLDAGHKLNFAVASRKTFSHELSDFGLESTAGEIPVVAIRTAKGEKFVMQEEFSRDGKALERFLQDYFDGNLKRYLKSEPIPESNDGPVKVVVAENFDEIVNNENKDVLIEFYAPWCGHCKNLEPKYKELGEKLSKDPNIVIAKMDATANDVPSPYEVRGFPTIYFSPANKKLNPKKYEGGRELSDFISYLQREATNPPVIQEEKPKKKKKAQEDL
Kind of assay: PDI reductase assay with PDIA3. The assay is classed as biochemical.

Assay [4] concerns the target T1, PDI. The assay can be described thus: Thermal shift assay. Particulars: oxidized PDI; 100 μM compound. Type of assay: binding.
Assay [5] has as its target T1, PDI. Kind of assay: Reversibility. Type of assay: biochemical.
A further assay concerns the target PDI b′ domain (Homo sapiens, UniProt P07237). The assay can be described thus: ANS spectral scan. Type of assay: binding. Particulars: 5 μM PDI, 100 μM compound. An outline of the steps:
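Recombinant N-terminally His-tagged human PDI, expressed in E. coli BL21(DE3) and Ni-NTA purified, at 5 μM with 100 μM test compound or matching DMSO in TBS for 1 h at 37 °C. ANS then added and incubated 20 min at 25 °C in the dark. Fluorescence spectrum recorded at Ex 370 nm, Em 400–700 nm.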

Another assay has as its target serum albumin (Bos taurus, UniProt P02769). The assay can be described thus: Gel-based binding in cell-free medium with fetal bovine serum. Particulars: cell-free medium supplemented with fetal bovine serum. An outline of the steps: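 Cell-free DMEM, with 10% FBS added, was incubated overnight at 37 °C with 20 μM BODIPY-labelled test compound. Binding to serum albumin was assessed by in-gel imaging of the labelled protein.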

For assay [6], the target named is T4, PDIA1 (Homo sapiens, UniProt P07237). Kind of assay: Gel-based binding assay with recombinant PDIA1. As to conditions: recombinant protein. The method in brief: (§1)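 Each protein at 3.5 µM in CelLytic M buffer was incubated with BODIPY-labelled test compound overnight at room temperature. PDIA1 and PDIA2 are recombinant human; PDIA1 is His-tagged and expressed in E. coli BL21(DE3). Samples were boiled in Laemmli or non-reducing sample buffer, resolved on 10% polyacrylamide gels, and imaged immediately for labelled protein.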

Assay [7] has as its target T2, PDIA2. Kind of assay: Gel-based binding assay with recombinant PDIA2. Particulars: recombinant protein. The method in brief:
as §1

Assay [8] addresses T3, PDIA3. The assay can be described thus: Gel-based binding assay with recombinant PDIA3. Particulars: recombinant protein. The method in brief:
as §1

The target in the next assay is BSA (Bos taurus, UniProt P02769). Kind of assay: Gel-based binding assay with BSA. On the set-up: species or system bovine. An outline of the steps:
as §1

In assay [9] the target is T4, PDIA1. The assay can be described thus: PDI reductase assay. Type of assay: biochemical.
Assay [10] concerns U−87 MG cells. The assay can be described thus: MTT growth inhibition assay in U-87 MG cells. Type of assay: cell-based. Particulars: Homo sapiens, read-out: MTT (% inhibition at 30 μM). An outline of the steps: (§2)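 Cells were grown at 37 °C, 5% CO₂ in 10% FBS medium: DMEM for U-87 MG, RPMI-1640 for A-172. Duplicate wells of 3000–5000 cells were attached overnight, then exposed to 30 μM test compound for 72 h. MTT (3 mg/mL) was added for 4 h at 37 °C and formazan dissolved in DMSO before reading A570. Inhibition (%) = [1−(At−Ab)/(Ac−Ab)]×100.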
For orientation: Formazan colour is commonly taken as a measure of viable cells.

The target of assay [11] is T1, PDI. The assay can be described thus: Protein mass spectrometry. Particulars: 10 μM PDI, 100 μM DTT, 100 μM compound. The assay is classed as binding. An outline of the steps:
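Recombinant human PDI (10 μM) was incubated with 100 μM test compound and 100 μM DTT for 30 min before injection for Q-TOF intact-protein mass spectrometry to detect covalent adducts.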

Assay [12] has as its target T1, PDI. The assay can be described thus: Gel-based competition with fluorescent probe PACMA57. As to conditions: 100 μM compound. Type of assay: binding.
In a further assay the test system is A-172 cells. Kind of assay: MTT growth inhibition assay in A-172 cells. Type of assay: cell-based. As to conditions: Homo sapiens, A 172, read-out: MTT (% inhibition at 30 μM). The method in brief:
as §2

In assay [13] the test system is U−87 MG cells. Kind of assay: Bromouridine nascent RNA sequencing. Type of assay: cell-based, human. As to conditions: 20 μM, 4 h; GSEA.

T4 sequence (P07237 18-508): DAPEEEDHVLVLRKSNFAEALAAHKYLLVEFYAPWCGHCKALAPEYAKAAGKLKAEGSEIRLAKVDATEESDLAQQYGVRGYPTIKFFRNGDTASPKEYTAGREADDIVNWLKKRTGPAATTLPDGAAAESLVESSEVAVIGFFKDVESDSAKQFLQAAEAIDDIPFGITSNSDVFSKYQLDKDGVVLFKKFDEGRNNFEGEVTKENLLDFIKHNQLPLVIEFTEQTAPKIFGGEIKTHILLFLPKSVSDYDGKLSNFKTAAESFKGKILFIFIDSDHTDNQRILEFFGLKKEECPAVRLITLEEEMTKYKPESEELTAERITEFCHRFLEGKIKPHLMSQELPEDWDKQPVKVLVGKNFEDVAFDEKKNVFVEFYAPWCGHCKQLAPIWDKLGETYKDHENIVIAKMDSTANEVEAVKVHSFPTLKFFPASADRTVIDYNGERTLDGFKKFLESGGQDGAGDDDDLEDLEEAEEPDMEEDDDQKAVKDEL
T1 sequence (P07237 18-508): as above
PDI H256A mutant, sequence (P07237 18-508 H256A): as the sequence (P07237 18-508) above, with H239A counted along it
PDI b′ domain, sequence (P07237 18-508): as the sequence (P07237 18-508) above
BSA, sequence (P02769 25-607): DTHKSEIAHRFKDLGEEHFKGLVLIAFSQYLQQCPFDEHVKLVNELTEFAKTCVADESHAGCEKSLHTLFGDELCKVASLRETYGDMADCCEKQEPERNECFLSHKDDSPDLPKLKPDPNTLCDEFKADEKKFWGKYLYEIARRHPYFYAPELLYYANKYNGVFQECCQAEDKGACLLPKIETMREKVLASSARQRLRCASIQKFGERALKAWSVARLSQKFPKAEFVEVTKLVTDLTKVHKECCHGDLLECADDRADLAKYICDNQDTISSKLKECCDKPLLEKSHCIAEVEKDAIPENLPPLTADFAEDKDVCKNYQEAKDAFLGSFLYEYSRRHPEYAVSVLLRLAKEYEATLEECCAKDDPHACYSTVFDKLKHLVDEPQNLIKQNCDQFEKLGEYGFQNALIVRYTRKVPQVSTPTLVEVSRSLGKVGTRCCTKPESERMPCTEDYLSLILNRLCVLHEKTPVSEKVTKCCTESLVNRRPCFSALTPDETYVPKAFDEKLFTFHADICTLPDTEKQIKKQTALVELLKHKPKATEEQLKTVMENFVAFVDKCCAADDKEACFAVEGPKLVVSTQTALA
serum albumin, sequence (P02769 25-607): as above

Consider `COc1ccc(C(c2cc3c(cc2O)OCO3)N2CCOCC2)cc1OC` (centres unmarked) [AS15], for which the kinact/KI at PDI [1] came to 2600 M⁻¹ s⁻¹. Also, the “activity against H256A mutant PDI” value on PDI H256A mutant is listed as “retained their activity”. On PDIA2 [2], the “inhibition of PDIA2 activity” value is reported as “inhibited activity of PDIA2”. The “inhibition of PDIA3 activity” value at PDIA3 [3] is reported as “could also inhibit PDIA3 activity”. The “stabilization of PDI to thermal degradation” value on PDI [4] is “did not stabilize PDI to thermal degradation”. For the same compound, the “PDI activity recovery after 100-fold dilution” value on PDI [5] (50 μM compound with 40 μM PDI, 3 h at room temperature) is recorded as “did not maintain the characteristics of the high concentration of inhibitor after dilution”. Moreover, on PDI [5] (compound concentrations 10 times that of the protein), the “PDI activity recovery after dilution” value was “behave like the expected irreversible inhibitor”. For the same compound, at PDI b′ domain, the “competition with ANS fluorescence” value is given as “did not lower the fluorescence of ANS”.
As for `CC1=CC(C)=[N+]2C1=C(c1ccc(C(=O)NCCNC(=O)c3ccc(C(c4cc5c(cc4O)OCO5)N4CCCCC4)cc3)cc1)c1c(C)cc(C)n1[B-]2(F)F` (centres unmarked) [compound 16], on serum albumin, the “binding to serum albumin” value was “bound to serum albumin”. Further, at PDIA1 [6], the “binding to PDIA1” value is reported as “covalently binds; also recorded: bound”. On PDIA2 [7], the “binding to PDIA2” value was “bound”. Also, the “binding to PDIA3” value on PDIA3 [8] is “bound”. Further, the “binding to BSA” value at BSA was “bound”.
As for `Oc1cc2c(cc1C(c1ccc(F)cc1)N1CCCCC1)CCC2` (centres unmarked) [6f, 6-((4-Fluorophenyl)(piperidin-1-yl)methyl)-2,3-dihydro-1H-inden-5-ol], at PDIA1 [9], the “PDI inhibition in the PDI reductase assay (in words)” value is on record as “completely lost activity”. Further, the inhibition at 30 µM in the assay on U−87 MG cells [10] stood at 13%. Moreover, the “covalent binding to PDI by mass spectrometry” value on PDI [11] was “did not demonstrate covalent binding to PDI”. The “competition with PACMA57 for binding to PDI” value on PDI [12] is given as “did not compete with PACMA57”.
For the compound `Oc1cc2c(cc1C(c1ccccc1)N1CCCCC1)OCO2` (centres unmarked) [6b, 6-(phenyl(piperidin-1-yl)methyl)benzo[d][1,3]dioxol-5-ol], the inhibition at 30 µM in the assay on A-172 cells was found to be 17%.
With `Oc1c(C(c2ccncc2)N2CCCCC2)ccc2ccoc12` (centres unmarked) [5p, 6-(Piperidin-1-yl(pyridin-4-yl)methyl)benzofuran-7-ol], in the assay on U−87 MG cells [10], the inhibition at 30 µM was 1%. The “effect on transcription (gene set enrichment)” value with U−87 MG cells [13] is listed as “upregulates transcription of genes involved in the unfolded protein response”.
